Bioassay records as filed in PubChem BioAssay.
HSF1 inh: HSF1 inhibitors in luciferase reporter cells, primary screen, cell-based, NIH3T3, luminescence; NIH3T3-HGL HSE-luciferase, MG132-induced, luminescence 8 h; active compounds read low; activity change, negative = inhibition, % at 7.5 µM (by protocol); 0.77% of 300,000 active;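 active = more than half of replicate wells show activity change below -50%, luminescence cut by over half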;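 note: luciferase reports HSF-1 transcriptional activity via heat shock element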
NS3 helicase inh: inhibitors of HCV NS3 helicase, primary screen, biochemical, Cy5 molecular beacon fluorescence; Hepatitis C virus NS3 helicase; NS3 helicase DNA unwinding; inhibition, % at 10.9 µM; 0.56% of 290,000 active; AID 1800, 2009;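 active = inhibition above the mean of all tested compounds plus 3 SD, set per campaign, cut at about 35% in these data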
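Assay system – hepatitis C virus NS3 helicase domain fragment enzyme · Buffer or medium – MOPS pH 6.5, MgCl2, DTT, Tween20, BSA · Reagent – Cy5/quencher beacon DNA duplex and ATP to start · Compound – single 10.9 µM dose · Timing – 1 h at 25 °C · Technique – Cy5 beacon fluorescence read at start and 1 h · Measure – % inhibition of unwinding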
HSP90 refold inh: HSP90 inhibitors, primary screen, cell lysate, luminescence. Heat shock protein HSP 90 (rabbit reticulocyte lysate; luciferase refolding). Rabbit reticulocyte lysate, luciferase refolding luminescence, 3 h. inhibition, % at 5.6 µM. 0.91% of 290,000 active. AID 1789, 2009;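 active = inhibition above the screen-wide mean plus 3 SD, computed separately per campaign, cut at about 16% in these data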;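 note: inhibitors lower the luminescence because luciferase stays unfolded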
Hep lipid drop: inhibitors of hepatocyte lipid droplet formation, primary screen, imaging, high-throughput imaging, BODIPY stain | inhibition, % at 6.5 µM | AML12 mouse hepatocytes, oleate lipid droplets | 0.4% of 240,000 active;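 active = lipid droplet intensity inhibited by at least 50%, with more than 500 cells counted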
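Material – mouse AML12 hepatocyte cell line, fixed after treatment · Compound dosing – one dose, 6.5 µM compound · Times – compound with oleate, overnight · Measured by – Image-based BODIPY and DAPI two-channel analysis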
HSF-1 act: HSF-1 activators, primary screen, NIH3T3-HGL cells, MG132 stress, luminescence, single point. NIH3T3-HGL HSF-1 luciferase reporter, 8 h; 100% = twice DMSO control signal. activation, % at 9 µM. 1.7% of 300,000 active;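 active = mean replicate activation of at least 50% with a set share of replicates each reaching 50%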
NS3 hel confirm: HCV NS3 helicase inhibitors, retest, confirmation, biochemical, Cy5 molecular beacon fluorescence, triplicate. shares compounds with NS3 helicase inh. NS3 helicase DNA unwinding. inhibition, % at 10.9 µM. 31% of 1,600 active;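 active = inhibition above the mean of all tested compounds plus 3 SD, cutoff set per campaign, cut at about 36% in these data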
FID counter trip: compounds displacing fluorescent DNA intercalator, artefact control for HCV NS3 helicase inhibitor project, biochemical, FID fluorescence, triplicate | shares compounds with NS3 helicase inh | DNA fluorescent intercalator displacement | inhibition, % at 7.9 µM | 4% of 1,600 active | AID 1945, 2009; in the data active = inhibition above about 37%;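 note: higher means more displacement of ethidium bromide from the DNA hairpin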
DNA FID DR: compounds displacing fluorescent intercalator from DNA, dose response, counter-screen for HCV NS3 helicase inhibitor project, biochemical, fluorescence. shares compounds with NS3 helicase inh. fluorescent intercalator displacement from DNA. IC50, µM. 120 tested, under 10 active. AID 2172, 2009; call rule not given here
Of the large screens only hits and unclear results are named; the others gave an inactive call (follow-up assays come after a bar, where shown). Shown are actives, neighbours in structure and some others; about 3.8% of the full set was active somewhere.

COc1ccccc1N1C(=O)CC(Nc2ccc(N3CCOCC3)cc2)C1=O (centres undefined)	none
COc1cc(OC)c(C(=O)O/N=C(\N)c2ccccn2)cc1OC	none
CC(=O)c1cc(-c2ccccc2)n(CCC(=O)NC2CCCC2)c1C	none
CCN(CC(=O)Nc1ccccc1OC)C(=O)CCOc1ccc(C(C)(C)C)cc1	none (no result: NS3 helicase inh, HSP90 refold inh, Hep lipid drop)
CCn1c(=O)c(CCC(=O)NCC2CCCO2)c(C)c2c(C)nn(-c3ccc(C)cc3)c21 (centres undefined)	NS3 helicase inh 37.1 | NS3 hel confirm inactive | FID counter trip inactive
C/C(=N\N1CCN(C2c3ccccc3-c3ccccc32)CC1)c1cccnc1	none (no result: Hep lipid drop)
CCCc1noc2c1C(c1cc(Br)ccc1F)C(C#N)=C(N)N2 (centres undefined)	none
Cc1sc(NC(=O)C2CCCCC2C(=O)O)c(C(N)=O)c1-c1ccc(C(C)C)cc1 (centres undefined)	NS3 helicase inh 39.1 (no result: Hep lipid drop) | NS3 hel confirm 77.3 | FID counter trip inactive
CCOc1ccc(-n2c(=S)sc3c(=O)n(-c4ccccc4)c(SCC(=O)O)nc32)cc1	none
CC1(C)CC(=O)C2=C(C1)Nc1ccccc1NC2c1cccnc1 (centres undefined)	none (no result: NS3 helicase inh, HSP90 refold inh, Hep lipid drop)
CCC1=Nc2cc(C(=O)NCc3ccco3)ccc2Sc2ccc(Cl)cc21	NS3 helicase inh 37, Hep lipid drop inconclusive | NS3 hel confirm inactive | FID counter trip inactive
COc1ccc2c(c1)C(C)CC(C)(C)N2C(=O)NC1CCCCC1 (centres undefined)	none
O=c1cc(O)nc(SCc2ccccc2)n1-c1ccc(F)cc1	NS3 helicase inh 59 (no result: Hep lipid drop) | NS3 hel confirm inactive | FID counter trip inactive
C#CCOc1c(Cl)cc(/C=C2/C(=O)ON=C2C)cc1OCC	NS3 helicase inh 57, HSF-1 act 52 (no result: Hep lipid drop) | NS3 hel confirm 71 | FID counter trip inactive
CCOc1cc(/C=C2\SC(=Nc3ccc(CC)cc3)NC2=O)ccc1OCC(=O)O	NS3 helicase inh 46 | NS3 hel confirm 69 | FID counter trip inactive
Cc1cc(C(=O)Nc2ccccc2[N+](=O)[O-])cs1	none
CN(C)c1ccc(O)c2c1CC1CC3[C@@H](N(C)C)C(=O)C(C(N)=O)=C(O)[C@]3(O)C(=O)C1=C2O (some centres undefined)	NS3 helicase inh 39 | NS3 hel confirm 36 | FID counter trip inactive | DNA FID DR inactive
CCOc1cc(/C=C2\NC(=O)NC2=O)ccc1OC(C)C(=O)O (centres undefined)	none
O=C(CCC(=O)NNC(=O)Cc1ccccc1)NCc1ccccc1	none
CSc1ccc(CN2CCCC(CNC(=O)c3ccc(F)cc3)C2)cc1 (centres undefined)	NS3 helicase inh 43 | NS3 hel confirm inactive | FID counter trip inactive
O=C1NN(c2ccc(Cl)cc2)C(=O)/C1=C\c1ccc(-c2cccc(C(=O)O)c2)o1	NS3 helicase inh 46 (no result: HSF1 inh, HSF-1 act) | NS3 hel confirm 66 | FID counter trip inactive
O=C(Nc1nc(-c2ccc(Cl)cc2)cs1)C1CCCO1 (centres undefined)	none
COc1cccc(NC(=O)COc2cc(O)c3c(c2)OC(C)(C)CC3=O)c1	NS3 helicase inh 83.1 (no result: Hep lipid drop) | NS3 hel confirm inactive | FID counter trip inactive
COc1ccc(C(=O)COC(=O)CCNS(=O)(=O)c2ccccc2)c(OC)c1	none (no result: NS3 helicase inh, HSP90 refold inh, Hep lipid drop)
Cc1ccc2c(c1)N(C(=O)CCC(=O)NC1CCN(Cc3ccccc3)CC1)CC(C)O2 (centres undefined)	none
CC(=O)Nc1ccc(NC(=O)CSc2ncc(C(=O)Nc3ccc(Cl)cc3)c(=O)n2C)cc1	none (no result: NS3 helicase inh, HSP90 refold inh, Hep lipid drop)
Cc1sc(NC(=O)/C=C/C(=O)O)c(C(N)=O)c1-c1ccc(C(C)(C)C)cc1	NS3 helicase inh 36.5 | NS3 hel confirm 59.5 | FID counter trip inactive
CCN(CC)c1ccc(N=Cc2ccc([N+](=O)[O-])o2)cc1	NS3 helicase inh 57.1 | NS3 hel confirm inactive | FID counter trip inactive
O=C(N/N=C/CCc1ccccc1)C1CCCCC1	none
COc1cccc(/C=N/NC(=O)CSc2nnc(C)n2-c2ccccc2)c1O	none (no result: Hep lipid drop)
COc1cc(CC(CC(=O)O)CC(C)OCc2ccccc2)cc(OC)c1 (centres undefined)	NS3 helicase inh 38.6 | NS3 hel confirm inactive | FID counter trip inactive
O=C(CSc1ccccn1)NC1CCCC1	none
COc1cccc(CN2CCN(Cc3cccc4nonc34)CC2CCO)c1 (centres undefined)	none
CN(Cc1cccs1)C(=O)/C=C/c1ccccc1[N+](=O)[O-]	NS3 helicase inh 60.9 | NS3 hel confirm inactive | FID counter trip inactive
CCOC(=O)c1nn(-c2ccc(F)cc2)c(=O)cc1OCC(=O)Nc1ccc(F)c(F)c1	none (no result: NS3 helicase inh, HSP90 refold inh, Hep lipid drop)
COc1ccc(CN=C2NN=C(c3ccc(Cl)cc3)CS2)cc1	none
Cc1ccc(/C=C/c2ccc3cccc(O)c3n2)s1	NS3 helicase inh 49, HSF-1 act 85 | NS3 hel confirm inactive | FID counter trip inactive
COc1cccc(CN2CC(C(=O)NCCOc3cccnc3)CCC2=O)c1 (centres undefined)	none
N#Cc1ccc(-c2ccco2)nc1SCC(=O)c1ccc(Cl)cc1	NS3 helicase inh 38 | NS3 hel confirm inactive | FID counter trip inactive
CCOC(=O)C(C(C)=O)c1c(Br)c(O)c(O)c2c(C(=O)c3ccc(C)cc3)coc12 (centres undefined)	NS3 helicase inh 38 (no result: Hep lipid drop) | NS3 hel confirm inactive | FID counter trip inactive
COc1ccc(-n2c(Cc3cccn3C)nnc2SCC(=O)NCc2ccccc2Cl)cc1	NS3 helicase inh 47.3 | NS3 hel confirm inactive | FID counter trip inactive
CC(C)CCCN1C(Nc2ccccc2)=NC[C@@H]1C	none
O=C(COC(=O)c1cc([N+](=O)[O-])ccc1NCCO)Nc1cccc(S(=O)(=O)N2CCCC2)c1	none (no result: NS3 helicase inh, HSP90 refold inh, Hep lipid drop)
Cc1cc(C)n2nc(SCC(=O)Nc3ccc(F)cc3)nc2n1	NS3 helicase inh 50.8 (no result: Hep lipid drop) | NS3 hel confirm inactive | FID counter trip inactive
COc1ccc(CNC(=O)CN(Cc2ccc(OC)cc2)C(=O)CCC(=O)Nc2nccs2)cc1	none
COc1ccc(NC(=O)N2CCNC(=O)C2CC(=O)Nc2ccc(F)cc2)cc1 (centres undefined)	none
O=C(O)CN1C(=O)/C(=C/c2ccc(N3CCCCC3)o2)SC1=S	NS3 helicase inh 61 | NS3 hel confirm inactive | FID counter trip inactive
O=C(Nc1cc(Cl)cc(Cl)c1)Nc1cnccn1	none
CC(C)(CC(=O)O)CC(=O)NCc1c(Cl)cccc1Oc1ccccc1	none
